Results on 56 compounds are retold here after PubChem BioAssay AID463210 (The Scripps Research Institute Molecular Screening Center, 2010).

Structures are written as SMILES. Screen size: about 330,000 compounds; about 300 (0.091%) were called active. The full list was thinned out, with actives kept by preference. Unmarked numbers belong to inactive results.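 How the source made its calls: active means percent activation above the screen-wide mean plus 3 SD (cut at about 25% in these data); inactive means the rest.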

The target in this test is Caspase-7 (Homo sapiens) (UniProt P55210). As to the kind of experiment: activation of procaspase-7 enzyme – biochemical, absorbance, HTS, human, counter-screen for procaspase-3 activator project, primary screen (AID 463210). As to conditions: recombinant procaspase-7, Ac-DEVD-pNA absorbance 405 nm; at 8.5 µM; hits give high values; D23A/D198A/D206A triple mutant, cannot self-cleave; scale: DMSO 0, 5 µM enzyme 100. Put shortly: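 Assay system: Uncleavable procaspase-7 mutant enzyme; Input: 2 µM procaspase-7 mutant as dispensed; Also added: DEVD-pNA substrate; Medium: Zinc-free HEPES pH 7.4 with 300 mM NaCl, 0.01% Triton X-100; Timing: 1 h compound preincubation, 2 h substrate cleavage, 25 °C; Measured by: Epi-absorbance of released pNA at 405 nm, two timepoints.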
Caspase-7 (Homo sapiens), sequence (P55210 whole entry D23A/D198A/D206A): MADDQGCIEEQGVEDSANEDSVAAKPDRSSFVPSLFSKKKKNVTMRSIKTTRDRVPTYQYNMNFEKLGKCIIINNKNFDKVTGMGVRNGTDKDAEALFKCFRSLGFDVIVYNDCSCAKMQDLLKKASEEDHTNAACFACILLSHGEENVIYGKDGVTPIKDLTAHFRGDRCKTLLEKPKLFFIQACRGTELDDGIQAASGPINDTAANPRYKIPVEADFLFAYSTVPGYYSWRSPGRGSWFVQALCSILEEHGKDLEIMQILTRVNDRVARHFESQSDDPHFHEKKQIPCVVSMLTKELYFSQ
(In general: Counterscreens check selectivity or assay interference.)
In the case of `CC(=O)Nc1ccc(NS(=O)(=O)c2cc(C)sc2C)cc1`, the activation is 4.24%.

As to `NC(=O)C1CCN(Cc2nc3c(Br)cc(Br)cc3c(=O)[nH]2)CC1`, the activation is -6.52%.

As to `CSCCC(NS(=O)(=O)c1ccc(C)cc1)C(=O)N1CCCC1` (stereo unspecified), the activation was 0.13%.

With `COc1ccc(C2=NS(=O)(=O)N(C)C(C(=O)N(C)Cc3ccccc3)=C2)cc1`, the activation is 1.33%.

As to `O=C(O)CCN(Cc1ccccc1)S(=O)(=O)c1c(Cl)cccc1Cl`, the activation was 3.54%.

Turning to `COc1ccccc1N1CCN(C(=O)c2ccc(NC3=NC4CS(=O)(=O)CC4S3)cc2)CC1` (stereo unspecified), the activation is 5.2%.

Consider `CN(C)CCCSc1ccccc1NC(=O)/C=C/c1ccccc1`, for which the activation was 10.4%.

As to `CCCCS(=O)c1snnc1C` (stereo unspecified), the activation was -3.16%.

`Cn1cnnc1Sc1ccc(S(C)(=O)=O)cc1[N+](=O)[O-]`: the activation is 6.34%.

For `Cc1ccccc1N(C(=O)CNC(=O)c1cccs1)C(C(=O)NC1CCCC1)c1ccncc1` (stereo unspecified), the activation was 2.19%.

Take `Cc1ccc2nsnc2c1S(=O)(=O)N1CCCC1C(=O)O` (stereo unspecified): the activation is 8.06%.

As for `Cc1ccc(S(=O)(=O)N(CC(=O)NCCSC2CCCCC2)c2ccccc2F)cc1`, the activation was 12.3%.

On to `Cc1ccc(CSCCNC(=O)CN(c2ccc(F)cc2)S(C)(=O)=O)cc1`, for which the activation is -2.84%.

With `CCN(CCNC(=O)C1=C(C)C(=O)OC12CCC(C)CC2)c1ccccc1` (stereo unspecified), the activation was -6.83%.

Take `Cc1ncn2cc(-c3ccc(Cl)cc3Cl)[nH]c(=O)c12`: the activation is 10.9%.

For `COC(=O)c1cccnc1NC(=S)NC(C)C`, the activation was 3.88%.

For `O=C(Cc1coc2ccc3ccccc3c12)NCc1cccs1`, the activation is 9.96%.

For the compound `Cc1nccn1CCC1CCCCN1C(=O)CCc1nnc(-c2ccsc2)o1` (stereo unspecified), the activation was 0.42%.

For the compound `Cc1ccc(-c2csc(N3CCN(c4cc5c(cc4Cl)nc(-c4ccncc4)n5CCOCCO)CC3)n2)cc1`, the activation is 1.55%.

With `CC(C)(C)c1ccc(/C=C2\Oc3c(ccc(O)c3CN3CCN(CCO)CC3)C2=O)cc1`, the activation is -5.14%.

With `Fc1ccc(N2N=C(c3cccs3)CC2c2ccco2)c(F)c1` (stereo unspecified), the activation is 51% (active).

In the case of `CCOC(=O)N1CCN(Cc2nnc(-c3ccccc3Cl)o2)CC1`, the activation is -1.71%.

As to `CCN(CC)c1ccc(C(=O)Nn2c(C)nc3ccccc3c2=O)cc1`, the activation is -1.52%.

In the case of `CCNS(=O)(=O)c1ccc(NC(=O)c2cncc(Br)c2)cc1`, the activation was 3.96%.

Consider `CC(CCc1ccccc1)NC(=O)COC(=O)c1ccc(F)cc1` (stereo unspecified), for which the activation was 4.27%.

As to `CCOC(=O)CN1C(=O)C(=O)c2cc(C)ccc21`, the activation is 3.45%.

As for `CC(=O)N1c2ccc(S(=O)(=O)N3CCCC(C(=O)NCc4ccc(Cl)cc4)C3)cc2CC1C` (stereo unspecified), the activation was 1.56%.

Regarding `CN1CCN(c2ccccc2NC(=O)COc2ccc(C3CCCCC3)cc2)CC1`, the activation was 6.3%.

For `CCOC(=O)c1cccc(NC(=O)c2ccc(F)cc2F)c1`, the activation is -3.97%.

Take `COc1ccc(NC(=O)C2CCN(S(=O)(=O)c3ccc4[nH]c(=O)oc4c3)CC2)c(OC)c1`: the activation was -1.26%.

As for `COc1cccc(CNC(=O)CN(C)S(=O)(=O)c2ccc3c(c2)c(=O)n(C)c(=O)n3C)c1`, the activation is 3.47%.

For the compound `COc1ccccc1N1CCN(c2nc(C)cc(=O)[nH]2)CC1`, the activation was 14.3%.

As to `O=C1CN(C(=O)c2cc(F)cc(F)c2)c2ccccc2N1`, the activation was 2.59%.

Consider `CN(CC(=O)Nc1ccccc1Cl)C(=O)c1ccccc1SCC(=O)N1CCCC1`, for which the activation is 5.38%.

In the case of `O=[N+]([O-])c1cc(Cl)cc(/C=N/NC(=S)Nc2cc(S(=O)(=O)N3CCOCC3)ccc2Cl)c1O`, the activation is -6.79%.

`COc1ccc(NC(=O)CNC(=O)Cn2ccc3ccccc3c2=O)c(OC)c1`: the activation was -4.04%.

In the case of `COc1ccc(-n2cc(CNC3CCOCC3)c(-c3cccc(F)c3)n2)cc1`, the activation was -1.78%.

In the case of `O=C(c1cccc(-n2cccc2)c1)N1CCN(S(=O)(=O)c2ccc(F)cc2)CC1`, the activation was 3.36%.

Turning to `CC1(C)C(C=C(Cl)Cl)C1C(=O)NC(O)C(=O)c1ccccc1` (stereo unspecified), the activation is 6.56%.

On to `COc1ccc(/C=N/Nc2ccccc2C(=O)O)cc1`, for which the activation was -19.5%.

Turning to `COc1ccc(COCCN2CCN(S(=O)(=O)c3ccccc3)CCC2=O)cc1`, the activation was -12.7%.

On to `CCn1c(N)c(Br)c(=O)[nH]c1=O`, for which the activation is 12.7%.

Turning to `CCCCCCCC[n+]1cccc(C(=O)N2c3c(nc(N)[nH]c3=O)NC(C)C2C)c1` (stereo unspecified), the activation was -2.79%.

For the compound `CC(C)C(c1nnnn1C(C)(C)C)N1CCN(Cc2cccnc2)CC1` (stereo unspecified), the activation is -6.66%.

For `COc1cccc2cc(C(C)N(CCCN3CCOCC3)C(=O)Nc3ccc(Cl)cc3)oc12` (stereo unspecified), the activation is 3.94%.

With `CCCS(=O)(=O)N1CCC(C(=O)NCCc2ccc(OC)c(OC)c2)CC1`, the activation is 5.54%.

Regarding `COc1cccc(NC(=O)Cn2c3ccccc3c3nc4n(c(=O)c32)CCS4)c1`, the activation is 9.71%.

As to `O=C(NCCN1CCOC1=O)C1CCC(=O)N(CCc2ccc(Cl)cc2)C1` (stereo unspecified), the activation is -3.88%.

On to `CC(C)C1Nc2c(C(=O)O)cccc2C(Nc2ccccc2C(=O)O)C1(C)C` (stereo unspecified), for which the activation is -0.22%.

`Cn1cc(S(=O)(=O)NC(c2ccccc2)c2ccccc2)c(=O)n(C)c1=O`: the activation is 8.63%.

In the case of `Cc1cccc(N2CC(C)Cn3c2nc2c3c(=O)n(CC(=O)OCc3ccccc3)c(=O)n2C)c1` (stereo unspecified), the activation is 1.17%.

Turning to `Cc1csc(/N=C/N(C)C)c1C#N`, the activation was -2.59%.

`COc1ccc(N2CCN(C(=O)Cn3cnc4sc(C)c(S(=O)(=O)N5CCOCC5)c4c3=O)CC2)cc1`: the activation is 7.13%.

In the case of `CC(C)CN(CC(C)C)C(=O)CN1c2cccc3cccc(c23)S1(=O)=O`, the activation is 4.17%.

On to `O=C1OCCN1C(=O)[C@H]1[C@H](c2ccc(F)cc2)C(c2ccccc2)=NN1c1ccc(Br)cc1`, for which the activation is 28.9% (active).

Turning to `COc1ccc(NC(=O)c2cccc3c2C(=O)N(CC2CCCO2)C3)cc1OC` (stereo unspecified), the activation was 9.62%.
